Test results: ChEMBL document CHEMBL4699441, “Identification and Preclinical Evaluation of the Bicyclic Pyrimidine γ-Secretase Modulator BMS-932481” (ACS Med Chem Lett, 2019)

Key:
[1] = Ratio of drug level in brain to plasma in Harlan Sprague-Dawley rat at 10 mg/kg, po measured after 5 hrs; format: ADME, organism-based; conditions: read-out: BPR
[2] = target: T1, Nuclear receptor subfamily 1 group I member 2 (Homo sapiens, UniProt O75469); test: Transactivation of PXR (unknown origin) assessed as CYP450 induction; format: ADME
T1 sequence (O75469 whole entry): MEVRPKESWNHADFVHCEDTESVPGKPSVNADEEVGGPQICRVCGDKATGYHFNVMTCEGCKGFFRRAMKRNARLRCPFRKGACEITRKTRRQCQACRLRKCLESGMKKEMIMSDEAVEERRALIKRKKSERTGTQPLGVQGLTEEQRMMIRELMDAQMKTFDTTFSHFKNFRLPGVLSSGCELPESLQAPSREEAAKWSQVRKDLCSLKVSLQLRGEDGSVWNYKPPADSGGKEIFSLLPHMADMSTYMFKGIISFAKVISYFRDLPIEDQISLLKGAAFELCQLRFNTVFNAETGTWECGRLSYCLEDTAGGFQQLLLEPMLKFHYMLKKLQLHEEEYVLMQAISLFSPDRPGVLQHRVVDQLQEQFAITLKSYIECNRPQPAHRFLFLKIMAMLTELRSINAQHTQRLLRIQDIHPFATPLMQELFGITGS

[3] = Inhibition of amyloid beta (1 to 40) secretion in human H4 cells overexpressing APP incubated for overnight by HTRF analysis; format: functional, cell-based
[4] = Inhibition of total amyloid beta secretion in human H4 cells overexpressing APP at 50 uM; format: cell-based
Cytochrome P450 2C9 = Cytochrome P450 2C9 (Homo sapiens, UniProt P11712); test: Inhibition of CYP2C9 in human liver microsomes; format: ADME
[5] = Efflux ratio of permeability in human Caco2 cells; format: ADME, cell-based; conditions: caco-2
[6] = Dissociation constant, pKa of compound by spectrophotometric analysis; format: physicochemical
[7] = Volume of steady state distribution in Sprague-Dawley rat at 2 mg/kg, iv measured up to 24 hrs by LC-MS/MS analysis; format: ADME, organism-based; conditions: in vivo
Outline: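 Sprague–Dawley rats; 2 mg/kg given as 5 min iv infusion in 9:1 PEG:EtOH; n = 5; volume of distribution at steady state.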

[8] = Volume of steady state distribution in cynomolgus monkey at 1 mg/kg, iv measured up to 24 hrs by LC-MS/MS analysis; format: ADME, organism-based, Macaca fascicularis; conditions: in vivo
Outline: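 Male Beagle dog or male cynomolgus monkey; 1 mg/kg as 5 min iv infusion in 9:1 PEG:EtOH; n = 3; volume of distribution at steady state.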

Sequence of Cytochrome P450 2C9 (P11712 whole entry): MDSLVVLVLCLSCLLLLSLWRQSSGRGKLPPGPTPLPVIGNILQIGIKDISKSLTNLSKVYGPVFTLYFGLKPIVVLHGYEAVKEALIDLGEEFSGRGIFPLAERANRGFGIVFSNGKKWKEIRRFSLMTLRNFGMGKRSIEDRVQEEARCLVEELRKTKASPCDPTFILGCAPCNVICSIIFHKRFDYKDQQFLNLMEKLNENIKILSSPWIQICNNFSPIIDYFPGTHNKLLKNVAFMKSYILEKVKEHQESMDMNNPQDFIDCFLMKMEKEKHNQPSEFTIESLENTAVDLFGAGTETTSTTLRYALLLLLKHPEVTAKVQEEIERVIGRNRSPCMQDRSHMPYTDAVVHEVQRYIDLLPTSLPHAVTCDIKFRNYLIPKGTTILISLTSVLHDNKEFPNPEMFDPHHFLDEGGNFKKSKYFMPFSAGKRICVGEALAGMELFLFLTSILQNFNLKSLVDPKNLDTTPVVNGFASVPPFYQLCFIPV

CNc1nc(Nc2ccc(-n3cnc(C)n3)c(OC)c2)nc2c1CC[C@H]2c1ccc(F)cc1
Kp at 5 h [1]: 0.23
EC50 [2]: > 2700 nM
IC50 [3]: 25 nM
inhibition at 50 µM [4]: 30%
IC50 (Cytochrome P450 2C9): 7400 nM
Ratio [5]: 0.8
pKa [6]: 5.9
Vdss [7]: 2.3 L/kg
Vdss [8]: 5.4 L/kg
